Measurements reported in ChEMBL document CHEMBL1136140, “Tripeptide inhibitors of Yersinia protein-tyrosine phosphatase” (Bioorg Med Chem Lett, 2003).
Square brackets hold non-standard residues; d marks the D form. Peptide text beside a SMILES is read from it. * marks the point of attachment. F2Pmp = N[C@@H](Cc1ccc(C(F)(F)P(=O)(O)O)cc1)C(=O)O; Fmoc = O=C(OCC1c2ccccc2-c2ccccc21)*; OBn = c1ccc(CO*)cc1

Columns and labels:
[1] = target: Secreted effector protein (Yersinia pestis, UniProt O68720); assay: Inhibition of Tyrosine phosphatase from Yersinia pestis expressed in Escherichia coli BL21 (DE3) cells
Method in brief: (§1)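 Recombinant enzymes made in E. coli BL21(DE3) and purified as published previously. Assay run at 30 °C, pH 7.0, in 50 mM 3,3-dimethylglutarate, 1 mM EDTA, ionic strength brought to 150 mM with NaCl. Substrate pNPP fixed at each enzyme's Km. Enzyme added to start, NaOH quench, A405 read. Six to eight inhibitor concentrations used. IC50 obtained by fitting relative activity to a four-parameter slope-factor equation.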

[2] = target: T1, Tyrosine-protein phosphatase non-receptor type 1 (Homo sapiens, UniProt P18031); assay: Inhibition of human Protein-tyrosine phosphatase 1B expressed in Escherichia coli BL21 (DE3) cells; method in brief: as §1
T1 sequence (P18031 whole entry): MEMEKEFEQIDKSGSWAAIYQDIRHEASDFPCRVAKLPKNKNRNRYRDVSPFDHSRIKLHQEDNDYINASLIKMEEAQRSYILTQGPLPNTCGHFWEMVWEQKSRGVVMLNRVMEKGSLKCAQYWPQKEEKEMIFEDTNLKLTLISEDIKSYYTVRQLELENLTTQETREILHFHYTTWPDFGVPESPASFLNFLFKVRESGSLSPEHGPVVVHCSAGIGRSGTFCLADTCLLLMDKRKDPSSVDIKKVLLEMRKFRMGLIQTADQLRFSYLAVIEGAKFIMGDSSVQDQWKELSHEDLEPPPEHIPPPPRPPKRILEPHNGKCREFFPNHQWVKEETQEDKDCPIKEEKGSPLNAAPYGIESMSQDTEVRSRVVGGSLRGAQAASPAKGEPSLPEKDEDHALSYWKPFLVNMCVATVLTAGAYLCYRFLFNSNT

[3] = target: T1, Tyrosine-protein phosphatase non-receptor type 1; assay: Inhibitory potency against human Protein-tyrosine phosphatase 1B expressed in Escherichia coli BL21 (DE3) cells; method in brief: as §1

Sequence of Secreted effector protein (O68720 whole entry): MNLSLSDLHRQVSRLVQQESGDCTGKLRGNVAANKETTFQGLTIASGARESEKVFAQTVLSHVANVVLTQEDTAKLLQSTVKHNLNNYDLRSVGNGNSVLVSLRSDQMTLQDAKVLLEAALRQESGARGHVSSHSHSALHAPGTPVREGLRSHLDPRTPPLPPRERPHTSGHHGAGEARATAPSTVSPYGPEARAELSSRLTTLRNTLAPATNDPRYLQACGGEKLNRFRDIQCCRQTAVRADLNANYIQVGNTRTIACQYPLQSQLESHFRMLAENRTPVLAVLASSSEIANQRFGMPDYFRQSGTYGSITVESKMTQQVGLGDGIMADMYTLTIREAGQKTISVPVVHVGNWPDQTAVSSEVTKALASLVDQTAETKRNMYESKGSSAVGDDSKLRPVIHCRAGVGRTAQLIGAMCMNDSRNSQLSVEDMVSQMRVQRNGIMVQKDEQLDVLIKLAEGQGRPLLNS

| Structure (SMILES) | IC50 [1] | IC50 [2] | Ki [3] |
| --- | --- | --- | --- |
| CC(C)C[C@H](NC(=O)[C@H](Cc1ccc(C(F)(C(=O)O)C(=O)O)cc1)NC(=O)[C@H](CCC(=O)OCc1ccccc1)NC(=O)OCC1c2ccccc2-c2ccccc21)C(N)=O | 3.1 µM | 3.1 µM | – |
| CC(C)C[C@H](NC(=O)[C@H](Cc1ccc(CC(=O)O)c(C(=O)O)c1)NC(=O)[C@H](CCC(=O)OCc1ccccc1)NC(=O)OCC1c2ccccc2-c2ccccc21)C(N)=O | 142 µM | 44 µM | – |
| CC(C)C[C@H](NC(=O)[C@H](Cc1ccc(OC(C(=O)O)C(=O)O)cc1)NC(=O)[C@H](CCC(=O)OCc1ccccc1)NC(=O)OCC1c2ccccc2-c2ccccc21)C(N)=O | 82 µM | 116 µM | – |
| CC(C)C[C@H](NC(=O)[C@H](Cc1ccc(OC(F)(C(=O)O)C(=O)O)cc1)NC(=O)[C@H](CCC(=O)OCc1ccccc1)NC(=O)OCC1c2ccccc2-c2ccccc21)C(N)=O | 2.9 µM | 1.5 µM | – |
| CC(C)C[C@H](NC(=O)[C@H](Cc1ccc(OCC(=O)O)cc1)NC(=O)[C@H](CCC(=O)OCc1ccccc1)NC(=O)OCCc1ccccc1)C(N)=O | 8 µM | 58.2 µM | – |
| CC(C)C[C@H](NC(=O)[C@H](Cc1ccc(C(F)(C(=O)O)C(=O)O)cc1)NC(=O)[C@H](CCC(=O)O)NC(=O)OCC1c2ccccc2-c2ccccc21)C(N)=O | > 800 µM | 0.7 µM | – |
| CC(C)C[C@H](NC(=O)[C@H](Cc1ccc(C(F)(F)P(=O)(O)O)cc1)NC(=O)[C@H](CCC(=O)OCc1ccccc1)NC(=O)OCC1c2ccccc2-c2ccccc21)C(N)=O (Fmoc-Glu(OBn)-[F2Pmp]-Leu-NH2) | 5.2 µM | 1.41 µM | – |
| CC(C)C[C@H](NC(=O)[C@H](Cc1ccc(C(C(=O)O)C(=O)O)cc1)NC(=O)[C@H](CCC(=O)O)NC(=O)OCC1c2ccccc2-c2ccccc21)C(N)=O | > 800 µM | 0.8 µM | – |
| CC(C)C[C@H](NC(=O)[C@H](Cc1ccc(OCC(=O)O)c(C(=O)O)c1)NC(=O)[C@H](CCC(=O)O)NC(=O)OCC1c2ccccc2-c2ccccc21)C(N)=O | > 100 µM | 54.7 µM | – |
| CC(C)C[C@H](NC(=O)[C@H](Cc1ccc(C(F)(F)C(=O)O)cc1)NC(=O)[C@H](CCC(=O)O)NC(=O)OCC1c2ccccc2-c2ccccc21)C(N)=O | > 800 µM | 1.4 µM | – |
| CC(C)C[C@H](NC(=O)[C@H](Cc1ccc(CC(=O)O)c(C(=O)O)c1)NC(=O)[C@H](CCC(=O)O)NC(=O)OCC1c2ccccc2-c2ccccc21)C(N)=O | > 800 µM | 0.7 µM | – |
| CC(C)C[C@H](NC(=O)[C@H](Cc1ccc(OCC(=O)O)c(C(=O)O)c1)NC(=O)[C@H](CCC(=O)OCc1ccccc1)NC(=O)OCC1c2ccccc2-c2ccccc21)C(N)=O | 10.5 µM | 8.3 µM | – |
| CC(C)C[C@H](NC(=O)[C@H](Cc1ccc(OC(C(=O)O)C(=O)O)cc1)NC(=O)[C@H](CCC(=O)O)NC(=O)OCC1c2ccccc2-c2ccccc21)C(N)=O | > 800 µM | – | 29 µM |
| CC(C)C[C@H](NC(=O)[C@H](Cc1ccc(CC(=O)O)c(O)c1)NC(=O)[C@H](CCC(=O)O)NC(=O)OCC1c2ccccc2-c2ccccc21)C(N)=O | > 800 µM | 4 µM | – |
